High-throughput results: PubChem BioAssay, several laboratories
Compounds with a hit are over-represented: about 1.9% of the library has one in this group of screens.
SKN-1 block: blocks SKN-1 activity in C. elegans | C. elegans VP596 Pgst-4::GFP/RFP ratio, acrylamide-induced, 24 h | inhibition, % at 21.8 µM | 360,000 tested, 0.49% active | AID 624304;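 active = interference check ratio from 0.5 to 1.5 plus GFP to RFP signal ratio inhibition reaching or exceeding a fixed threshold, cut at about 30% in these data, passing the limit was not always enough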
NR2E3 ag-1: activates human photoreceptor nuclear receptor NR2E3; 320,000 tested, 0.12% active; Q9Y5X4; inhibition of corepressor binding, % at 4.78 µM; GST-NR2E3/biotin-RetCOR TR-FRET, 1536-well;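 active = percent inhibition above the cutoff of mean plus 3 SD of all tested compounds, set per screening campaign, cut at about 20% in these data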
Target sequence (Q9Y5X4 whole entry, looked up): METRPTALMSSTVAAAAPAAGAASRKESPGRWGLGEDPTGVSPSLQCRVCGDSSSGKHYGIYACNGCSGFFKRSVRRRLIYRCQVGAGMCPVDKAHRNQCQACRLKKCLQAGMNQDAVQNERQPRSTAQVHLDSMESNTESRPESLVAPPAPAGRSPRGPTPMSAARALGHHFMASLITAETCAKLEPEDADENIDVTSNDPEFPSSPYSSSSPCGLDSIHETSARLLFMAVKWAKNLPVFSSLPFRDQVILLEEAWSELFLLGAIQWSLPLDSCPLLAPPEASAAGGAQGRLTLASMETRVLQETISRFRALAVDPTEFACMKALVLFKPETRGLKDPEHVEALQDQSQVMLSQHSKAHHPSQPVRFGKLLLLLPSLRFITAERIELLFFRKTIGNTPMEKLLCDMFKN
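System: GST-NR2E3 and biotin-RetCOR proteins; probe or stimulus: 7 nM biotin-RetCOR; doses: compound at 4.8 µM, single dose; schedule: Compound–protein incubation for 5 h at 4 °C; detection: time-resolved FRET; read-out: percent inhibition; controls: biotin wells as high control, 0.6% DMSO wells as low control; format: 1536-well plates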
NR2E3 ag-2: activates human NR2E3 receptor. Q9Y5X4. CHO-S Gal4-NCOR/VP16-NR2E3 two-hybrid, luciferase. inhibition of corepressor binding, % at 3.98 µM. 360,000 tested, 0.35% active. AID 602229;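 active = inhibition above the mean of all tested compounds plus 3 SD, cut at about 70% in these data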;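 note: higher means lower luciferase signal from less NR2E3 corepressor binding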
NR1D1 modulator: modulators of human Rev-erb alpha DNA binding | P20393 | Rev-erbα–FITC-DNA binding, fluorescence polarization, 90 min | activity, % at 10 µM | 370,000 tested, 0.79% active | AID 1259318;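 active = activity above about 14%, limit read from the data; passing the limit was not always enough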
MT1-MMP act inh: inhibitors of human MT1-MMP activation; HT1080 RFP-PRO-GFP cells, GFP/RFP ratio fluorescence, overnight; percent of plate control window, DMSO zero; 360,000 tested, 0.061% active; P50281; GFP/RFP ratio change, % at 20 µM;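 active = GFP/RFP ratio change of at least 30% with cell ATP level not reduced by more than half and red fluorescence within 50% of control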
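Test system: HT1080 RFP-PRO-GFP cells; Benchmarks: DMSO and RFP-L50D-GFP cell wells; Timing: cells overnight before dosing, compound overnight, 37 °C, 5% CO2; Compound: one 20 µM compound dose with 1% DMSO; Read-out: GFP/RFP fluorescence ratio.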
PG9 binder: small molecules binding HIV-1 gp120 antibody PG9; inhibition, % at 6.7 µM; AID 624416; TR-FRET gp120-PG9 antibody binding; 360,000 tested, 0.43% active; in the data active = inhibition above about 8.5%
PG9 binder conf: PG9 antibody binding, confirmed | shares compounds with PG9 binder | TR-FRET PG9 antibody binding, biochemical | inhibition, % at 6.7 µM | 1,500 tested, 90% active; in the data active = inhibition above about 9%
PGV04 counter: binds control antibody PGV04 in PG9 binder counter-screen | shares compounds with PG9 binder | TR-FRET PGV04 antibody-gp120 binding, biochemical | inhibition, % at 6.7 µM | 1,500 tested, 95% active; in the data active = inhibition above about 9.5%
PG9 bind DR: PG9 antibody binding, dose response; IC50, µM; shares compounds with PG9 binder; 95 tested, under 10 active; TR-FRET PG9 antibody-gp120 binding inhibition; AID 651848; in the data active = IC50 below about 10 µM
PGV04 binding DR: binds control antibody PGV04 in PG9 counter-screen; IC50, µM; 95 tested, 20% active; shares compounds with PG9 binder; TR-FRET binding to control antibody PGV04; AID 651937
PG126 DR counter: counter-screen for PG9 binders: binding to control antibody PG126. shares compounds with PG9 binder. TR-FRET binding to antibody PG126, counterscreen. IC50, µM. 95 tested, 20% active. AID 651939
A number is an active result; - = inactive; . = no result given. Cut-off read from the data, not from the text of the source, unless noted: active = IC50 below about 9 µM; inactive = the rest.

SMILES	SKN-1 block	NR2E3 ag-1	NR2E3 ag-2	NR1D1 modulator	MT1-MMP act inh	PG9 binder	PG9 binder conf	PGV04 counter	others
COc1cc2ncnc(NCc3ccccc3C)c2cc1OC	-	-	-	-	-	-	.	.
Cc1ccc(-c2nc3cccnc3s2)cc1NS(C)(=O)=O	-	-	-	-	-	9.2	29	34
O=C(C(=O)N1CCN(S(=O)(=O)c2ccc(C(F)(F)F)cc2)CC1)c1cccc(C(F)(F)F)c1	.	.	.	-	.	-	.	.
Cc1cccc(NC(=O)c2cnn3ccccc23)c1C	-	-	-	-	-	11	-	-
CSc1nc2c(=O)[nH]cnc2s1	.	.	.	-	.	-	.	.
O=c1oc2cc(O)ccc2c2ccccc12	-	-	-	-	-	22	29	38
CC(=O)c1ccc(-c2cc(C(C)=O)c3n(c2=O)CCC3)cc1	.	.	.	-	.	.	.	.
COC(=O)[C@]12C[C@H](CC(=O)NCC3CCCCC3)C(=O)N(Cc3ccc4c(c3)OCO4)C1=C[C@H](C(C)(C)C)O[C@@H]2C	.	.	.	-	.	-	.	.
Cc1cccc(C)c1OCc1nnc(SCC(=O)O)n1-c1c(C)cccc1C	.	.	.	-	.	-	.	.
S=c1nc[nH]c2c1[nH]c1ccccc12	-	-	-	-	-	79	48	29	PG9 bind DR=-;PGV04 binding DR=-;PG126 DR counter=-
CCCCNC(=O)C(NC(=O)c1cccc(C(F)(F)F)c1)C(=O)c1ccccc1 (stereo unspecified)	-	.	-	-	-	27	41	55
Cc1cc(C(=O)Nc2ccc(Cl)cc2)n(-c2ccccc2)n1	-	-	-	-	-	-	.	.
CCc1cccc(CC)c1NC(=O)C1SC(=Nc2ccccc2C)C(c2nc3ccccc3s2)=C1N (stereo unspecified)	-	-	-	-	-	9.2	9.5	13
COc1ccccc1C(=O)NNC(=O)c1cccc(Br)c1	-	-	-	-	-	-	.	.
c1ccc(-c2nnc3sc(-c4ccncc4)nn23)cc1	-	-	-	-	-	-	.	.
COc1cc(CC(=O)Nc2sc3c(c2C(N)=O)CCCC3)cc(OC)c1OC	-	-	-	-	-	9.3	17	23
COC(=O)c1cc(Br)c(=O)n(-c2cc(C)on2)c1	-	-	-	-	-	9.8	21	26
Cc1cc(NC(=O)c2ccc3c(c2)C(=O)N(CCC(C)C)C3=O)no1	-	-	-	-	-	12	-	-
O=c1[nH]c2cc(O)ccc2c2ccccc12	-	.	-	-	-	37	38	47
Cc1ccc(OCc2ccc(C(=O)Nc3nccs3)o2)cc1	-	-	-	-	-	14	15	21
N#Cc1cn(-c2ccccc2)nc1-c1ccc2c(c1)OCCO2	-	-	-	-	-	24	20	28
O=C(CSc1ncnc2nc[nH]c12)c1ccc(Cl)cc1	-	-	-	-	-	-	.	.
CC(=O)C(C(C)=O)c1c(Cl)c(O)c(O)c2c(C(=O)c3ccccc3)coc12	-	-	-	-	-	12	18	20
O=C(N[C@H](Cc1ccccc1)C(=O)N1CCN(c2ccc(Cl)cn2)CC1)[C@H]1O[C@@H](n2ccc(=O)[nH]c2=O)[C@H](O)[C@@H]1O	.	.	.	-	.	-	.	.
CCOc1nc(-c2ccc(OC)cc2)ccc1-c1noc(C)n1	-	-	-	-	-	-	.	.
SMILES	SKN-1 block	NR2E3 ag-1	NR2E3 ag-2	NR1D1 modulator	MT1-MMP act inh	PG9 binder	PG9 binder conf	PGV04 counter	others
N#C/C(=N\Nc1ccc([N+](=O)[O-])cc1)C(=N)N1CCOCC1	-	-	-	-	-	-	.	.
Cc1cc2c(nc1C)CCCN2S(=O)(=O)c1ccccc1	.	.	.	-	.	-	.	.
COc1cccc(CNC(=O)C2C3C=CC4(CN(Cc5ccccc5)C(=O)C24)O3)c1OC (stereo unspecified)	.	.	.	-	.	.	.	.
COc1cc(NC(=O)[C@@H](Cc2ccccc2)NC(=O)[C@H]2O[C@@H](n3ccc(=O)[nH]c3=O)[C@H](O)[C@@H]2O)cc(OC)c1OC	.	.	.	-	.	-	.	.
COC(=O)c1c(NC(=O)CN2C(=O)NC3(CCC(C(C)(C)C)CC3)C2=O)sc2c1CCCCC2 (stereo unspecified)	-	-	-	-	-	-	.	.
CCOc1ccc(N2CC(NC(=O)c3ccc4ccccc4c3)CC2=O)cc1 (stereo unspecified)	-	-	-	-	-	12	12	23
CC(C)Oc1ccc(CNC(=O)Cn2c(=O)c3cccn3c3cccnc32)cc1	-	-	-	-	-	-	.	.
COc1ccc2c(c1)N=C(c1[nH]c3ccccc3c1CCN1C(=O)c3ccccc3C1=O)[C@]2(O)CCN1C(=O)c2ccccc2C1=O	.	.	.	-	.	.	.	.
COc1ccc(-c2c(Sc3ccccc3)c3cc(-c4ccc(OC)c(F)c4)ccc3n2C)cc1	-	.	-	-	-	27	-	36
O=c1cc(-c2ccccc2Cl)oc2c(NS(=O)(=O)c3ccccc3C(F)(F)F)ccc(O)c12	-	-	-	-	-	-	.	.
CCCC1=Nc2cc(C(=O)NCCCN3CCOCC3)ccc2Sc2ccccc21	-	-	-	-	-	12	11	15
CC(OC(=O)/C(C#N)=C/c1ccc(N(C)C)cc1)C(=O)NCc1ccco1 (stereo unspecified)	-	-	-	-	-	10	17	24
CC(C)Oc1ccc(C(=O)Nc2ccc(NC(=O)c3ccco3)c(Cl)c2)cc1	-	-	-	-	-	11	16	23
O=C(Nc1nccs1)c1ccc(COc2ccccc2)o1	-	-	-	-	-	9.3	13	20
COc1cc(OC)cc(-c2c(Sc3ccccc3)c3cc(-c4ccc(OC)c(OC)c4)ccc3n2C)c1	-	.	-	-	-	19	34	19	PG9 bind DR=-;PGV04 binding DR=-;PG126 DR counter=-
S=c1nc[nH]c2c1[nH]c1ccc(Cl)cc12	-	-	-	-	-	34	15	17
Cc1ccc(S(=O)(=O)NCc2ccc3[nH]c(C)cc3c2)cc1	-	-	-	-	-	-	.	.
COc1cc(OC)cc(C(=O)Nc2sc3c(c2C(N)=O)CCC3)c1	-	-	-	-	-	50	18	31
O=C(O)C1CCC(Cn2c(SCc3cc(=O)n4cc(Br)ccc4n3)nc3ccsc3c2=O)CC1 (stereo unspecified)	-	-	-	-	-	22	30	50
